Screening results from PubChem BioAssay.
Rin1 Abl inh: inhibitors of Rin1-Abl protein binding, primary screen, biochemical, TR-FRET. Tyrosine-protein kinase ABL1 (Homo sapiens) + Ras and Rab interactor 1 (Homo sapiens), …. inhibition, % at 7.35 µM. 360,000 tested, 0.4% active. AID 588664, 2011; in the data active means inhibition above about 5%, passing the limit was not always enough
LEDGF integ inh: blockers of LEDGF/p75-dependent integrase strand transfer – biochemical, TR-FRET, high throughput, primary screen; HIV-1 integrase (with human LEDGF/p75); TR-FRET IN-LEDGF/p75 DNA integration, Eu/Cy5; inhibition, % at 3.7 µM; 370,000 tested, 0.64% active; AID 743269, 2014;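 active means inhibition above the screen-wide mean plus 3 SD, cut at about 13% in these data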;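 further: signal is the Cy5 over europium emission ratio at 671 and 618 nm; 0% = plate median of compound wells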
UHRF1 binding: UHRF1 methylated DNA binding inhibitors, primary screen, counter-screen for MBD2 inhibitor project, biochemical, TR-FRET, human UHRF1, single concentration; 370,000 tested, 0.75% active; UHRF1 binding to methylated oligo; inhibition, % at 4.4 µM; E3 ubiquitin-protein ligase UHRF1 (Homo sapiens), Q96T88; in the data active means inhibition above about 21%;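 further: UHRF1 SRA domain binding a hemimethylated CpG hairpin DNA probe; 0% = median of test compound wells and 100% = reference inhibitor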
TDP2 inh: human TDP2 enzyme inhibitors, primary screen, biochemical, epi absorbance, recombinant enzyme | inhibition, % at 12.8 µM | T5PNP hydrolysis, p-nitrophenol absorbance 415 nm | Tyrosyl-DNA phosphodiesterase 2 (Homo sapiens), O95551 | AID 720702, 2013 | 370,000 tested, 0.34% active;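 active means inhibition above the mean of all tested compounds plus 3 SD, set per campaign, cut at about 25% in these data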;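 further: 0% = DMSO with enzyme and 100% = buffer with substrate but no TDP2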
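test system = human TDP2 enzyme | input = TDP2 enzyme at 120 nM final | medium = 50 mM Tris-HCl pH 7.5 with Mg2+, KCl, DTT, BSA | also added = T5PNP substrate, 5 mM | times = 2 h at 37 °C | technique = epi absorbance | benchmarks = high control without enzyme, low control DMSO plus TDP2 | replication = each compound tested once, singlicate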
MBD2 inh: inhibitors of MBD2 binding to methylated DNA, primary screen, biochemical, TR-FRET, DNA-binding domain, human | Methyl-CpG-binding domain protein 2 (Homo sapiens), Q9UBB5 | MBD2 binding to methylated oligonucleotide | inhibition, % at 4.4 µM | 370,000 tested, 0.31% active; in the data active means inhibition above about 13%
* marks the source's active call; other numbers are inactive results. This is a sample that favours compounds with a hit; in the whole collection about 1.9% have one here.

Screening CN1/C(=C\C=C2/SC(=S)NC2=O)C(C)(C)c2ccccc21 returned Rin1 Abl inh -6, LEDGF integ inh -1, UHRF1 binding -21, TDP2 inh 2 and MBD2 inh -17.
For CCOC(=O)CCc1n[nH]c(=O)[nH]c1=O the results were Rin1 Abl inh 0, LEDGF integ inh 1, UHRF1 binding -1, TDP2 inh 0 and MBD2 inh -1.
C/C(=N\Nc1nc(C)cc(C)n1)c1ccc(N2CCOCC2)cc1 was read as Rin1 Abl inh -1, LEDGF integ inh 0, UHRF1 binding -1, TDP2 inh 9 and MBD2 inh 0.
`O=C(Nc1cccc([N+](=O)[O-])c1)NC1CCCCN(Cc2cccc(Cl)c2)C1=O` (configuration not stated) gave LEDGF integ inh -1, UHRF1 binding 0, TDP2 inh -4 and MBD2 inh -2.
Screening O=C(C(=O)N1CCN(C(=O)Cc2ccccc2)CC1)c1cccc(C(F)(F)F)c1 returned LEDGF integ inh 2, UHRF1 binding 58*, TDP2 inh 5 and MBD2 inh -6.
For CCC/C(=C1/c2ccccc2C(=O)N1c1ccccc1)c1c(C)noc1C the results were LEDGF integ inh -3, UHRF1 binding -3, TDP2 inh 15 and MBD2 inh 1.
CCOC(=O)Cn1cc(CN2C(C(=O)OC)CN(Cc3ccc(C)cc3)CCS2(=O)=O)nn1 (configuration not stated) was read as LEDGF integ inh 1, UHRF1 binding 14, TDP2 inh 0 and MBD2 inh -4.
COc1cccc(NC(=O)c2cccc(C)c2[N+](=O)[O-])c1 was read as Rin1 Abl inh 0, LEDGF integ inh 0, UHRF1 binding 62*, TDP2 inh -12 and MBD2 inh -2.
For O=C(Nc1nc(-c2ccco2)c(-c2ccco2)s1)c1cnccn1 the results were LEDGF integ inh 48*, UHRF1 binding 40*, TDP2 inh 3 and MBD2 inh 13.
Cc1ccc(C)c(NS(=O)(=O)c2cc(C(=O)NCc3ccncc3)ccc2C)c1 was read as Rin1 Abl inh 6, LEDGF integ inh 1, UHRF1 binding -4, TDP2 inh -10 and MBD2 inh -8.
O=C(c1nc(SCc2ccc([N+](=O)[O-])cc2)n2ccccc12)C(F)(F)F was read as Rin1 Abl inh 0, LEDGF integ inh 0, UHRF1 binding 24*, TDP2 inh -5 and MBD2 inh 1.
For Cc1c(C(=O)Nc2ccc(Cl)cc2)c2ccccn2c1CCc1ccncc1 the results were Rin1 Abl inh 0, LEDGF integ inh -4, UHRF1 binding 24*, TDP2 inh 3 and MBD2 inh 0.
Screening COC(=O)C1=C(C)N(C2CCCCC2)C(=O)/C1=C\c1cccs1 returned Rin1 Abl inh 3, LEDGF integ inh -1, UHRF1 binding 53*, TDP2 inh 7 and MBD2 inh -4.
For CN1N=C(c2ccc(Cl)cc2)CC(c2ccc(Cl)cc2)C1=O (configuration not stated) the results were Rin1 Abl inh 1, LEDGF integ inh 1, UHRF1 binding 22*, TDP2 inh -3 and MBD2 inh 7.
O=C(NCc1cccnc1)C(=O)Nc1ccc([N+](=O)[O-])cc1 was read as Rin1 Abl inh -8, LEDGF integ inh 1, UHRF1 binding 22*, TDP2 inh 8 and MBD2 inh 1.
For C=CCn1cccc(C(=O)Nc2cc(OC)ccc2OC)c1=O the results were Rin1 Abl inh -3, LEDGF integ inh 1, UHRF1 binding 29*, TDP2 inh 3 and MBD2 inh -3.
Screening CNC(=O)c1c(C)nn(-c2ccc(F)c(Cl)c2)c1-c1cc(C)on1 returned Rin1 Abl inh 1, LEDGF integ inh -1, UHRF1 binding 22*, TDP2 inh -1 and MBD2 inh 4.
For CCOc1cc(/C=C2/C(=O)N(c3ccccc3)N=C2C)ccc1OC(=O)c1cccs1 the results were Rin1 Abl inh 12*.
CC1CCCCC1NC(=O)/C(C#N)=C/c1ccccc1F (configuration not stated) was read as Rin1 Abl inh 0, LEDGF integ inh -4, UHRF1 binding 25*, TDP2 inh 0 and MBD2 inh 10.
